{
  "source": "paper PMC11838921",
  "about": "(Journal of agricultural and food chemistry, 2024)",
  "key": {"antiphenamacril mAb": {"system": "antiphenamacril mAb", "assay": "ic-ELISA for sensitivity and specificity of the mAb", "type": "binding, Balb/c mice", "settings": "for Cross-reactivity: CR = IC50(analyte)/IC50(structural analogue) x 100%; for IC50: ic-ELISA, standards in 10% methanol-PBS", "method_in_brief": "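Ic-ELISA with purified mAb (ascites, Protein G column). Phenamacril standards at 0–500 ng/mL (500 to 1.95 in twofold steps) in 10% methanol-PBS; 50 μL standard and 50 μL mAb per well. IC50 taken as sensitivity. Cross-reactivity run with four methoxyacrylate analogues: IC50(analyte)/IC50(analogue) × 100%.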"}, "Au@PDA-mAb probe [1]": {"system": "Au@PDA-mAb probe", "assay": "dual-readout immunochromatographic strip", "type": "binding", "method_in_brief": "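Standards and analogues at 0.63–20 ng/mL in PBS with 10% methanol were applied to the strip sample pad (100 μL). Au@PDA-mAb probe sat on the conjugate pad. T line held phenamacril-OVA plus QDs-OVA; C line held anti-mouse IgG. Colour read by eye as T-line red loss against the C line. Fluorescence read as green T-line intensity under UV.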"}, "Au@PDA-mAb probe [2]": {"system": "Au@PDA-mAb probe", "assay": "dr-ICGA on wheat flour samples", "type": "binding", "settings": "n = 5", "method_in_brief": "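Phenamacril-free flour (5 g, confirmed by LC-MS/MS) in 10 mL ultrapure water, vortexed 2 min, spiked with standard to 0.0125–0.20 mg/kg; water-only blank at 0 mg/kg. Residue redissolved in 1 mL 10% methanol-PBS, then diluted 10-fold. 100 μL applied to the strip. Read by eye as −, ± or +, with cut-offs <0.05, 0.05–0.1 and >0.1 mg/kg.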"}, "antisera": {"system": "antisera", "assay": "ic-ELISA of antiserum of the immunized mouse", "type": "binding, Balb/c mice", "settings": "phenamacril at 1 μg/mL, mouse used for fusion (titer 80,000)"}, "[3]": {"settings": "Jiangxi red soil; cited from earlier work"}, "[4]": {"settings": "activated sludge; cited from earlier work"}},
  "data": [
    {"smiles": "COC(=O)N(OC)c1ccccc1COc1ccn(-c2ccc(Cl)cc2)n1", "note": "[Pyraclostrobin]", "values": [
      {"measurement": "Cross-reactivity", "setting": "antiphenamacril mAb", "value": "<0.35", "unit": "%"},
      {"measurement": "Cross-reactivity", "setting": "antiphenamacril mAb; listed as pyraclostrobin", "value": "< 0.35", "unit": "%"},
      {"measurement": "IC50", "setting": "antiphenamacril mAb", "value": ">5,000 ng/mL"}
    ]},
    {"smiles": "CO/C=C(/C(=O)OC)c1ccccc1COc1cccc(C(F)(F)F)n1", "note": "[Picoxystrobin]", "values": [
      {"measurement": "Cross-reactivity", "setting": "antiphenamacril mAb", "value": "<0.35", "unit": "%"},
      {"measurement": "Cross-reactivity", "setting": "antiphenamacril mAb; listed as picoxystrobin", "value": "< 0.35", "unit": "%"},
      {"measurement": "IC50", "setting": "antiphenamacril mAb", "value": ">5,000 ng/mL"}
    ]},
    {"smiles": "CCOC(=O)C(C#N)=C(N)c1ccccc1", "note": "[Phenamacril, 2-cyano-3-amino-3-phenylacrylic acetate]", "values": [
      {"measurement": "Cross-reactivity", "setting": "antiphenamacril mAb", "value": 100, "unit": "%"},
      {"measurement": "IC50", "setting": "antiphenamacril mAb", "value": 17.46, "unit": "ng/mL"},
      {"measurement": "reaction on the T line of the dual-readout strip", "setting": "Au@PDA-mAb probe [1]; 20 ng/mL loaded, visual and UV readout", "value": "strong positive reaction on the T line"},
      {"measurement": "limit of detection (cutoff value)", "setting": "Au@PDA-mAb probe [1]; dr-ICGA, colorimetric and fluorescent readout, within 10 min", "value": 5, "unit": "ng/mL"},
      {"measurement": "dr-ICGA visual result (dilute 10 times)", "setting": "Au@PDA-mAb probe [2]; wheat flour spiked 0.0125 mg/kg", "value": "−, −, −, −, −,"},
      {"measurement": "dr-ICGA visual result (dilute 10 times)", "setting": "Au@PDA-mAb probe [2]; wheat flour spiked 0.025 mg/kg", "value": "−, ± , −, ± , −,"},
      {"measurement": "dr-ICGA visual result (dilute 10 times)", "setting": "Au@PDA-mAb probe [2]; wheat flour spiked 0.05 mg/kg", "value": "±, ± , ± , ± , ± ,"},
      {"measurement": "dr-ICGA visual result (dilute 10 times)", "setting": "Au@PDA-mAb probe [2]; wheat flour spiked 0.1 mg/kg", "value": "±, + , + , + , + ,"},
      {"measurement": "dr-ICGA visual result (dilute 10 times)", "setting": "Au@PDA-mAb probe [2]; wheat flour spiked 0.2 mg/kg", "value": "+, + , + , + , + ,"},
      {"measurement": "inhibition rate", "setting": "antisera", "value": "approximately 70.8%"},
      {"measurement": "mobility in soil", "setting": "[3]", "value": "moderately mobile"},
      {"measurement": "degradation", "setting": "[4]", "value": "degrades slowly"}
    ]},
    {"smiles": "CO/C=C(/C(=O)OC)c1ccccc1Oc1cc(Oc2ccccc2C#N)ncn1", "note": "[Azoxystrobin]", "values": [
      {"measurement": "Cross-reactivity", "setting": "antiphenamacril mAb", "value": "<0.35", "unit": "%"},
      {"measurement": "Cross-reactivity", "setting": "antiphenamacril mAb; listed as azoxystrobin", "value": "< 0.35", "unit": "%"},
      {"measurement": "IC50", "setting": "antiphenamacril mAb", "value": ">5,000 ng/mL"}
    ]},
    {"smiles": "COc1c(F)c(F)c(C(=O)NCc2ncc(C(F)(F)F)cc2Cl)c(F)c1F", "note": "[Fluopimomide]", "values": [
      {"measurement": "Cross-reactivity", "setting": "antiphenamacril mAb", "value": "<0.35", "unit": "%"},
      {"measurement": "Cross-reactivity", "setting": "antiphenamacril mAb; listed as fluopimomide", "value": "< 0.35", "unit": "%"},
      {"measurement": "IC50", "setting": "antiphenamacril mAb", "value": ">5,000 ng/mL"}
    ]}
  ]
}
